Series [1] relates to Plasmodium falciparum. Put plainly: ST_JUDE: Plasmodium falciparum 3D7 EC50 (uM) as measured by SYBR green dye. It counts as functional, organism-based.
Series [2] deals with Plasmodium falciparum. Put plainly: ST_JUDE: Plasmodium falciparum K1 EC50 (uM) as measured by SYBR green dye. The series is classed as functional, organism-based.
For series [3], the system named is Plasmodium falciparum. Put plainly: ST_JUDE: Cytotoxicity against Plasmodium falciparum 3D7. It counts as functional, organism-based. Put shortly:
(§1)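 Asexual P. falciparum grown in human erythrocytes, exposed to compounds for 72 h, and growth read as the DNA quantity in treated versus control cultures. Dose-response run at 12 concentrations from 10 μM to 5 nM.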

The subject of series [4] is Plasmodium falciparum. Put plainly: ST_JUDE: Cytotoxicity against Plasmodium falciparum K1. The series is classed as functional, organism-based. Put shortly: as §1
Series [5] deals with Plasmodium falciparum. Put plainly: ST_JUDE: Cytotoxicity against Plasmodium falciparum V1/S. It counts as functional, organism-based.
Series [6] has as its system Toxoplasma gondii. As to the kind of experiment: ST_JUDE: Growth inhibition of to Toxoplasma gondii, in human U-2OS cells, as measured by luciferase. It counts as functional, organism-based. The conditions noted are these: RH, U2OS. Put shortly: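 T. gondii parasites engineered to express luciferase; drug sensitivity read by luminescence.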
The subject of series [7] is Trypanosoma brucei. Put plainly: ST_JUDE: Cytotoxicity using luciferase to measure ATP as an indicator of the viability of Trypanosoma brucei. It counts as functional, organism-based.
Series [8] deals with Leishmania major. Put plainly: ST_JUDE: Cytotoxicity using Alamar Blue to measure viability of Leishmania major. The series is classed as functional, organism-based. Put shortly:
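L. major promastigotes; drug susceptibility read with Alamar Blue.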
(In general: The colour change of resazurin is a common sign of viable cells or microbes.)

Series [9] in a line: ST_JUDE: Cytotoxicity using luciferase to measure ATP as an indicator of the viability of human foreskin fibroblast cells (BJ). The series is classed as toxicity, cell-based.
Series [10] in a line: ST_JUDE: Cytotoxicity using luciferase to measure ATP as an indicator of the viability of human epithelial hepatocellular carcinoma cells (HepG2). It counts as toxicity, cell-based.
A short description of series [11]: ST_JUDE: Cytotoxicity using luciferase to measure ATP as an indicator of the viability of human epithelial embryonic kidney cells (HEK293). The series is classed as toxicity, cell-based.
A short description of series [12]: ST_JUDE: Cytotoxicity using luciferase to measure ATP as an indicator of the viability of human Burkitt''s lymphoma lymphoblast cells (Raji). The series is classed as toxicity, cell-based.
The test system of series [13] is Plasmodium falciparum. Put plainly: ST_JUDE: Cytotoxicity against Plasmodium falciparum Dd2. The series is classed as functional, organism-based.
The test system of series [14] is Plasmodium falciparum. Put plainly: ST_JUDE: Cytotoxicity against Plasmodium falciparum W2. It counts as functional, organism-based.
The test system of series [15] is Plasmodium falciparum. Put plainly: ST_JUDE: Cytotoxicity against Plasmodium falciparum SB-A6. The series is classed as functional, organism-based.
Series [16] deals with Plasmodium falciparum. Put plainly: ST_JUDE: Cytotoxicity against Plasmodium falciparum D10 transfected with yeast DHOD. It counts as functional, organism-based.

pEC50: −log10 of the molar value.

For orientation: pEC50 means −log10 of the EC50, conventionally taken in molar units. Read a low pEC50 as a high EC50.

Consider `Fc1ccc(Nc2nc(NCc3ccco3)c3ccccc3n2)cc1`, for which the pEC50 was 6.17 in [1]; under 4.82 in series [2]; 6.24 in series [3]; 5.95 in series [4]; 5.72 in [5]; 4.87 in series [6]. In addition, the pEC50 was 4.91 in series [7]; 8.54 in [8]; 4.70 in series [9]; 5.08 in series [10]; 4.70 in series [11]; 4.83 in [12]. Besides, the pEC50 in [13] is 6.31; in [14] it was 6.45; in series [15], 6.45; in [16] it was 5.92.
Consider `CC(CNC(=O)c1cn(C2CCCCC2)cc(C(=O)NC(C)(C)C)c1=O)c1ccccc1` (stereo not drawn), for which the pEC50 in series [1] is 7.03; in series [2], 5.09; in series [3] it was 6.49; in [4], 6.15; in [5], under 4.87; in [6] it was under 4.54. Further, the pEC50 in series [7] is under 4.30; in series [8] it was under 4.65; in [9], under 4.28; in series [10] it was under 4.28; in series [11], under 4.28; in [12], under 4.28. Moreover, the pEC50 is 5.66 in series [13], under 4.87 in [14], 6.96 in series [15] and 6.82 in series [16].
For `CCCO/C(O)=C1\C(C)=NC2=C(C(=O)CC(c3ccc(OC)c(OC)c3)C2)C1c1ccc(F)cc1` (stereo not drawn), the pEC50 in series [1] is 7.21; in series [2], 7.62; in [3], 7.02; in series [4], 6.92; in series [5] it was 6.81; in [6] it was under 4.70. The pEC50 is 5.23 in series [7]; under 4.81 in series [8]; under 4.44 in series [9]; under 4.44 in [10]; under 4.44 in series [11]; under 4.44 in series [12]. In addition, the pEC50 is 7.02 in series [13], 7.25 in [14], 7.22 in series [15] and 7.24 in series [16].
Regarding `Cc1c2[nH]c3ccccc3c2c2c([n+]1C)CC(C)(C)CC2`, the pEC50 in series [1] was 6.05; in series [2] it was 5.85; in [3], 5.50; in [4], 5.45; in series [5], 5.48; in series [6] it was under 4.52. The pEC50 was 4.87 in [7]; 6.32 in [8]; under 4.26 in series [9]; under 4.26 in [10]; under 4.26 in series [11]; under 4.26 in series [12]. In addition, the negative logarithm of the EC50 (pEC50) was 6.04 in series [13], 6.81 in series [14], 5.98 in series [15] and 5.87 in [16].
In the case of `OC(CNC1CCCC1)Cn1c2ccccc2c2ccccc21` (stereo not drawn), the pEC50 in series [1] was 5.97; in series [2], 6.79; in [3] it was 5.77; in series [4] it was 6.21; in series [5] it was 6.09; in [6] it was under 4.65. Besides, the pEC50 was 5.47 in [7]; under 4.76 in series [8]; 4.69 in [9]; 4.83 in series [10]; 4.50 in series [11]; under 4.39 in series [12]. The pEC50 is 6.05 in [13], 6.06 in series [14], 5.50 in [15] and 5.57 in series [16].
Consider `CC(C)(C)c1cc(/N=N/C(=O)c2ccncc2)cc(C(C)(C)C)c1O`, for which the pEC50 in series [1] was 6.26; in series [2], 6.30; in [3], 6.22; in [4], 6.32; in [5] it was 6.29; in [6], 5.64. In addition, the negative logarithm of the EC50 (pEC50) in [7] is 6.00; in series [8], under 4.92; in [9], under 4.55; in series [10], under 4.55; in series [11], 6.01; in series [12], 6.17. The pEC50 in series [13] was 5.99; in series [14], 5.95; in [15], 6.33; in series [16], 6.32.
Take `Cc1cccc(N2CCN(Cc3cc(Br)ccc3O)CC2)c1C`: the pEC50 in series [1] is 6.37; in series [2] it was 6.82; in [3], 6.43; in [4], 6.75; in [5] it was 6.59; in series [6], under 4.82. For the same compound, the pEC50 was under 4.57 in series [7]; under 4.92 in series [8]; under 4.55 in series [9]; under 4.55 in series [10]; under 4.55 in series [11]; under 4.55 in series [12]. Also, the pEC50 in [13] was 6.28; in series [14], under 5.14; in series [15] it was 6.16; in series [16], 6.24.
As to `COCCO/C(O)=C1\C(C)=NC2=C(C(=O)CC(c3ccc(OC)c(OC)c3)C2)C1c1ccccc1F` (stereo not drawn), the pEC50 in [1] was 6.14; in [2], 6.26; in [3], 6.30; in [4] it was 6.50; in [5], 6.39; in series [6], under 4.66. Also, the pEC50 in series [7] was under 4.42; in series [8], under 4.77; in [9] it was under 4.40; in series [10], under 4.40; in series [11], under 4.40; in [12] it was under 4.40. Also, the pEC50 in series [13] is 6.01; in [14], 5.87; in series [15], 6.50; in series [16], 6.26.
On to `CCCCCOc1ccc(N(C(C)=O)C2=C(N3CCOCC3)C(=O)c3ccccc3C2=O)cc1`, for which the pEC50 in series [1] is 6.49; in series [2], 6.68; in series [3] it was 7.12; in [4] it was 7.11; in [5], 7.15; in series [6] it was under 4.70. For the same compound, the pEC50 is 5.73 in series [7]; under 4.81 in [8]; under 4.44 in series [9]; 4.65 in [10]; under 4.44 in series [11]; 5.49 in series [12]. The pEC50 in [13] was 5.83; in [14], under 5.03; in [15], 7.22; in [16], 7.44.
As for `CCO/C(O)=C1\C(C)=NC2=C(C(=O)CC(c3ccc(OC)c(OC)c3)C2)C1c1cccc(C)c1` (stereo not drawn), the pEC50 is 5.99 in series [1]; 6.20 in [2]; 5.96 in series [3]; 6.02 in [4]; 5.93 in series [5]; under 4.65 in series [6]. The pEC50 is under 4.41 in series [7]; under 4.76 in series [8]; under 4.39 in series [9]; under 4.39 in series [10]; under 4.39 in series [11]; under 4.39 in [12]. In addition, the pEC50 was 5.68 in series [13], 6.09 in [14], 6.22 in series [15] and 5.87 in [16].
For `CCc1ccc(S(=O)(=O)NC2=C/C(=N\c3ccccc3OC)C(=O)c3ccccc32)cc1`, the pEC50 in series [1] is 6.56; in series [2], 6.83; in series [3] it was 6.02; in series [4] it was 6.42; in [5] it was 6.48; in series [6], under 4.66. The pEC50 is 5.70 in [7]; under 4.77 in series [8]; 5.17 in series [9]; 4.99 in [10]; 5.05 in series [11]; 5.56 in series [12]. For the same compound, the pEC50 in series [13] is 6.17; in series [14], under 4.99; in series [15], 6.27; in series [16], 6.39.
As to `CCCO/C(O)=C1\C(C)=NC2=C(C(=O)CC(c3ccc(OC)c(OC)c3)C2)C1c1ccccc1F` (stereo not drawn), the pEC50 is 7.30 in series [1]; 7.29 in [2]; 6.95 in series [3]; 7.08 in series [4]; 6.98 in [5]; under 4.65 in [6]. The pEC50 in [7] was 5.18; in series [8] it was under 4.75; in series [9], 8.74; in series [10], under 4.39; in series [11], 4.45; in series [12], under 4.39. For the same compound, the pEC50 in [13] is 7.05; in series [14], 7.19; in series [15], 7.44; in series [16], 7.39.
For `Oc1ccc(Cl)cc1CN1CCN(c2cccc(C(F)(F)F)c2)CC1`, the pEC50 in [1] was 5.62; in series [2], 6.05; in series [3], 5.80; in [4], 6.32; in series [5], 6.07; in series [6], under 4.71. Moreover, the pEC50 was under 4.47 in [7]; under 4.82 in series [8]; under 4.45 in [9]; under 4.45 in [10]; under 4.45 in [11]; under 4.45 in series [12]. The pEC50 was 5.81 in series [13], under 5.04 in series [14], 5.67 in series [15] and 5.78 in series [16].

For the origin of these results see ChEMBL document CHEMBL1154198, “Chemical genetics of Plasmodium falciparum” (Nature, 2010).
